Experimental data: ChEMBL document CHEMBL3877298, “Discovery of benzimidazole derivatives as modulators of mitochondrial function: A potential treatment for Alzheimer's disease” (Eur J Med Chem, 2017)
pIC50, pKd, pKi: −log10 of the molar value.

Key:
[1] = biological target: Voltage-gated inwardly rectifying potassium channel KCNH2 (Homo sapiens, UniProt Q12809); test: Inhibition of human ERG expressed in CHOK1 cells by automated patch clamp method; type: cell-based, CHO-K1
[2] = Cmax in Sprague-Dawley rat at 10 mg/kg, po by LC-MS/MS analysis; type: ADME, organism-based; design: dose 10 mg/kg, route oral; details: in vivo
Outline: (§1)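 Male SD rats, 8 weeks old, acclimatised at least 1 week; compound dissolved at 10 mg/2 mL in N-methyl-2-pyrrolidone/Tween80/water (1:2:7) by 5 min sonication, given 10 mg/kg by oral gavage at 2 mL/kg (n = 5). Heart-puncture blood drawn at 30 min and 3 h, plasma spun and stored at -70 °C. Samples mixed with carbamazepine internal standard in acetonitrile and assayed by LC-MS/MS.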

[3] = Total clearance in Sprague-Dawley rat at 10 mg/kg, iv by LC-MS/MS analysis; type: ADME, organism-based; details: in vivo
Outline: (§2)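 Male SD rats, 8 weeks old, given 10 mg/kg intravenously (n = 4). Plasma mixed with carbamazepine internal standard in acetonitrile, vortexed, centrifuged at 10,000×g, and the supernatant analysed by LC-MS/MS. Parameters reported as mean ± SD.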

[4] = biological target: Translocator protein (Mus musculus) (UniProt P50637); test: Inhibition of TSPO in mouse HT22 cells assessed as protection against amyloid beta (1 to 42)-induced mitochondrial membrane potential loss by measuring recovery of ATP production at 5 uM preincubated for 10 mins followed by amyloid beta (1 to 42) addition measured after 7 hrs by luciferase reporter gene assay relative to control; type: cell-based; design: scale not given: the % may be the effect or the level left; details: HT-22
Outline: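 HT22 cells at 7000 per well were given compound (5 µM) for 10 min at 37 °C, then Aβ1-42 (5 µM) or DMSO vehicle, and incubated 7 h. Cells were washed, lysed in 1% Triton X-100, and protein-equalised by BCA. ATP was measured by luciferin/luciferase luminescence and normalised to vehicle.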

[5] = Tmax in Sprague-Dawley rat at 10 mg/kg, po by LC-MS/MS analysis; type: ADME, organism-based; details: in vivo; outline: as §1
[6] = AUC (0 to infinity) in Sprague-Dawley rat at 10 mg/kg, po by LC-MS/MS analysis; type: ADME, organism-based; design: dose 10 mg/kg, route oral, time infinity; details: in vivo; outline: as §1
[7] = Terminal half life in Sprague-Dawley rat at 10 mg/kg, iv by LC-MS/MS analysis; type: ADME, organism-based; details: in vivo, read-out: beta t1/2; outline: as §2
[8] = Drug excretion in Sprague-Dawley rat at 10 mg/kg, po by LC-MS/MS analysis; type: ADME, organism-based; details: in vivo, read-out: Drug excretion
CYP2D6 = CYP2D6 (Homo sapiens, UniProt P10635); test: Inhibition of recombinant human CYP2D6 expressed in baculosomes coexpressing rabbit NADPH-P450 reudctase assessed as residual activity at 10 uM preincubated for 5 mins followed by substrate and NADP+ addition measured after 20 mins by fluorescence assay relative to control; type: ADME; details: read-out: Activity
Outline: (§3)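 Vivid CYP450 kit: recombinant human CYP isozyme in Baculosomes with rabbit NADPH-P450 reductase, plus regeneration system (3.3 mM glucose-6-phosphate, 0.3 U/mL G6PDH in 100 mM potassium phosphate, pH 8.0). Mixture preincubated with sample for 5 min at 37 °C. Vivid substrate and 0.1 mM NADP+ were then added, and remaining activity read by fluorescence after 20 min.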

[9] = Ratio of drug level in brain to plasma in Sprague-Dawley rat at 10 mg/kg, po at 2 hrs post dose by LC-MS/MS analysis; type: ADME, organism-based; details: brain and plasma, read-out: BPR
Translocator protein [10] = biological target: Translocator protein (Homo sapiens, UniProt P30536); test: Binding affinity to recombinant human TSPO by SPR assay
Outline: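 Biacore T200 at 25 °C with recombinant human TSPO (18 kDa) amine-coupled to a CM5 chip in 10 mM sodium acetate pH 4.5, giving 4000–6000 RU. Compounds from 10 mM DMSO stocks were diluted in PBS-P; running buffer held 1.0% DMSO. Five concentrations, 0.01–5 µM, were injected at 50 µL/min (120 s contact, 300 s dissociation), with blanks and regeneration. KD reported.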

CYP3A4 = CYP3A4 (Homo sapiens, UniProt P08684); test: Inhibition of recombinant human CYP3A4 expressed in baculosomes coexpressing rabbit NADPH-P450 reudctase assessed as residual activity at 10 uM preincubated for 5 mins followed by substrate and NADP+ addition measured after 20 mins by fluorescence assay relative to control; type: ADME; details: read-out: Activity; outline: as §3
Translocator protein [11] = biological target: Translocator protein (Rattus norvegicus, UniProt P16257); test: Displacement of [3H]PK11195 from TSPO in Sprague-Dawley rat cerebral cortex membranes after 60 mins by microbeta liquid scintillation counting method; design: species or system Membrane
Mus musculus = test: Reversal of coginitive deficit in double APP/PS1 transgenic Alzheimer's disease mouse model assessed as increase in freezing response at 30 mg/kg, po daily for 1 month by contextual fear conditioning test; type: functional

Translocator protein (Rattus norvegicus, UniProt P16257), sequence (P16257 whole entry, looked up): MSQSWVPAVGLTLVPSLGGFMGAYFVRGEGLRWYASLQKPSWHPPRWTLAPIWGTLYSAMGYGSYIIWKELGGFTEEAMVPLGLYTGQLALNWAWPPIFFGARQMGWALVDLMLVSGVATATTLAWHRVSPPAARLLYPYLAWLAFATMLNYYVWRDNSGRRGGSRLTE
CYP2D6, sequence (P10635 whole entry): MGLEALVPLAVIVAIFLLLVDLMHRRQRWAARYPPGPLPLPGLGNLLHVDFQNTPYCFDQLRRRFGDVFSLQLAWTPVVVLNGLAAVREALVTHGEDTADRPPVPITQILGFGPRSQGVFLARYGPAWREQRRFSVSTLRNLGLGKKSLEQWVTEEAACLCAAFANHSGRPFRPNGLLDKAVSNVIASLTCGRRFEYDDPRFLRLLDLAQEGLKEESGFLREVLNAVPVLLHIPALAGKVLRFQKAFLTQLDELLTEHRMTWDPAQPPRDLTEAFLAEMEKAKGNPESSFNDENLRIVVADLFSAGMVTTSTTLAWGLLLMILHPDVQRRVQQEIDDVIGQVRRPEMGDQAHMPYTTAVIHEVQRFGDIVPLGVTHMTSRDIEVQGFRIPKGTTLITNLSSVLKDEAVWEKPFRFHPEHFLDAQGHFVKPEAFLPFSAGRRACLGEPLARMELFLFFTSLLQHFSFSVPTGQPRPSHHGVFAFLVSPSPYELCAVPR
Translocator protein (Homo sapiens, UniProt P30536), sequence (P30536 whole entry): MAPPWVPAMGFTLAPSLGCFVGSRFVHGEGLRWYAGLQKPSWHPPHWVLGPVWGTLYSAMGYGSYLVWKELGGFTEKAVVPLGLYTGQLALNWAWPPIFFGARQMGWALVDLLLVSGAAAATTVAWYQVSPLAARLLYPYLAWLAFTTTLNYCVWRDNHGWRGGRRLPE
Translocator protein (Mus musculus), sequence (P50637 whole entry, looked up): as the sequence (P16257 whole entry, looked up) above, with S2P, Q3E, I67V, E77D, V110A, M113L, M149V, T168P counted along it
Voltage-gated inwardly rectifying potassium channel KCNH2, sequence (Q12809 whole entry): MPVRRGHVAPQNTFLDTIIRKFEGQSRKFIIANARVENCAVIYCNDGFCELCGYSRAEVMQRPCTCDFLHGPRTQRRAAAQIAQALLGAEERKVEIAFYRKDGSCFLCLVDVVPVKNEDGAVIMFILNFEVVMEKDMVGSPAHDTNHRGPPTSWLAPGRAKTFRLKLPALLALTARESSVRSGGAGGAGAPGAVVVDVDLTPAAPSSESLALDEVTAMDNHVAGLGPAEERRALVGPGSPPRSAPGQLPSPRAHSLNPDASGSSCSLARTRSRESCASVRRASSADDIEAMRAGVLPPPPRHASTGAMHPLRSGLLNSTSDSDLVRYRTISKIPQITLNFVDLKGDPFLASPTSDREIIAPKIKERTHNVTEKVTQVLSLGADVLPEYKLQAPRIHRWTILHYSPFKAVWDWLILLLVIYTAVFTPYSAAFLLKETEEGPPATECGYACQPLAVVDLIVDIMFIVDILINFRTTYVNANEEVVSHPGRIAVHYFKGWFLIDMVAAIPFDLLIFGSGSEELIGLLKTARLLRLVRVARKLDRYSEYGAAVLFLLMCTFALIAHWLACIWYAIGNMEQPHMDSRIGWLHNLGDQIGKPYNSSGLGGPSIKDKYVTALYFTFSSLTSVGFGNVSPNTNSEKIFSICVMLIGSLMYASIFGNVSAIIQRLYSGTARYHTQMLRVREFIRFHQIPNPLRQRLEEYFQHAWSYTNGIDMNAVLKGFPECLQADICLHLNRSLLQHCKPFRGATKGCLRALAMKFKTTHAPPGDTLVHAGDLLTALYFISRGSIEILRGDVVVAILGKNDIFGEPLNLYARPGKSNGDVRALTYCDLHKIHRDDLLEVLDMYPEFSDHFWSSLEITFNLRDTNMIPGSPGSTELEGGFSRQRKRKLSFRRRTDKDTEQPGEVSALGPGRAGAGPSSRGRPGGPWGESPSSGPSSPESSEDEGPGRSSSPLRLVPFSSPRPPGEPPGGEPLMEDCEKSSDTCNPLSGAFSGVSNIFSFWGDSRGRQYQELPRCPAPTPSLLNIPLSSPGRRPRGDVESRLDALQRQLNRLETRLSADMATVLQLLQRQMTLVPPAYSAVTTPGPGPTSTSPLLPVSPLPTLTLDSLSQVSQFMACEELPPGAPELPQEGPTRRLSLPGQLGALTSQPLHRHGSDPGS
CYP3A4, sequence (P08684 whole entry): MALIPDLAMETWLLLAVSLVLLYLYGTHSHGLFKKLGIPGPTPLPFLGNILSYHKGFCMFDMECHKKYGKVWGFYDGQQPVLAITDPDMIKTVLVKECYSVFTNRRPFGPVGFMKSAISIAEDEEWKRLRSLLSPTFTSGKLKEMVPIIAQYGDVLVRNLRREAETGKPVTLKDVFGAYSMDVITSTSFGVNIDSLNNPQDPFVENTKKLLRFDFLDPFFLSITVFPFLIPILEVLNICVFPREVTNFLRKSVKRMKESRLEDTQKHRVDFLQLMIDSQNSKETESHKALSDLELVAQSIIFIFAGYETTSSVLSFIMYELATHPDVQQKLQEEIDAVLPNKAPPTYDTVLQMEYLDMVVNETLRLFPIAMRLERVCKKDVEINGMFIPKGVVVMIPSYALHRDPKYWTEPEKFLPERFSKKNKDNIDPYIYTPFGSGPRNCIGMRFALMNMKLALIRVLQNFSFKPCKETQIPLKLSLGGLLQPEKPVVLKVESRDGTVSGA

Cc1ccc(C(C)C)cc1NC(=O)Cn1c(Cc2c(Cl)cccc2Cl)nc2ccccc21
pIC50 [1]: < 4.00
Cmax [2]: 70 ng/mL
clearance [3]: 54.5 mL/min/kg
Activity [4]: 95%
Tmax [5]: 0.55 h
AUC(0-inf) [6]: 136 ng·h/mL
half-life [7]: 2.62 h
dose excreted [8]: 0.01%
activity at 20 min, 10 µM (CYP2D6): 140%
Kp at 2 h [9]: 1.02
pKd (Translocator protein [10]): 6.97
activity at 20 min, 10 µM (CYP3A4): 224%
pIC50 (Translocator protein [11]): 7.13
pKi (Translocator protein [11]): 7.64
Activity (Mus musculus): 12%
